Sampled rows, rich in hits. Any-hit rate of the full collection: about 1.3%.
HIV Rev-RRE inh: inhibitors of HIV-1 Rev-RRE RNA interaction; P05866; Rev peptide-RRE RNA binding, FRET; inhibition, % at 8 µM; 0.79% of 97,000 active; AID 704;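 active means inhibition above the screen-wide mean plus 3 SD, cut at about 35% in these data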
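Test system: Cy5-tagged RRE RNA duplex with fluorescein-tagged Rev peptide | Read-out: % inhibition of FRET ratio versus controls | Probe or stimulus: Labelled Rev peptide | Incubation: 5 min RNA-compound premix plus 15 min binding step, 25 °C | Technique: FRET fluorescence readout | Benchmarks: DMSO low control, neomycin B high control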
CD11b adhes inh: blocks human CD11b/CD18 adhesion to fibrinogen; AID 1497; K562 CD11b/CD18 adhesion to fibrinogen, ATPlite luminescence; Mn2+ added to activate the integrin; inhibition, % at 10 µM; P05107+P11215; 0.54% of 93,000 active;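 active means primary inhibition of 50% or more at 10 µM, then 40% or more on retest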
EphB4 ephrin blk: blocks human EphB4 binding to ephrin-B2; EphB4 LBD / TNYL-RAW-Alexa532 peptide, fluorescence polarization; inhibition, % at 7 µM; P54760; 0.15% of 97,000 active; AID 720;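 active means inhibition above the screen-wide mean inhibition plus 3 SD, cut at about 15% in these data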
Target sequence (P54760 whole entry, looked up, the tested form may be a part): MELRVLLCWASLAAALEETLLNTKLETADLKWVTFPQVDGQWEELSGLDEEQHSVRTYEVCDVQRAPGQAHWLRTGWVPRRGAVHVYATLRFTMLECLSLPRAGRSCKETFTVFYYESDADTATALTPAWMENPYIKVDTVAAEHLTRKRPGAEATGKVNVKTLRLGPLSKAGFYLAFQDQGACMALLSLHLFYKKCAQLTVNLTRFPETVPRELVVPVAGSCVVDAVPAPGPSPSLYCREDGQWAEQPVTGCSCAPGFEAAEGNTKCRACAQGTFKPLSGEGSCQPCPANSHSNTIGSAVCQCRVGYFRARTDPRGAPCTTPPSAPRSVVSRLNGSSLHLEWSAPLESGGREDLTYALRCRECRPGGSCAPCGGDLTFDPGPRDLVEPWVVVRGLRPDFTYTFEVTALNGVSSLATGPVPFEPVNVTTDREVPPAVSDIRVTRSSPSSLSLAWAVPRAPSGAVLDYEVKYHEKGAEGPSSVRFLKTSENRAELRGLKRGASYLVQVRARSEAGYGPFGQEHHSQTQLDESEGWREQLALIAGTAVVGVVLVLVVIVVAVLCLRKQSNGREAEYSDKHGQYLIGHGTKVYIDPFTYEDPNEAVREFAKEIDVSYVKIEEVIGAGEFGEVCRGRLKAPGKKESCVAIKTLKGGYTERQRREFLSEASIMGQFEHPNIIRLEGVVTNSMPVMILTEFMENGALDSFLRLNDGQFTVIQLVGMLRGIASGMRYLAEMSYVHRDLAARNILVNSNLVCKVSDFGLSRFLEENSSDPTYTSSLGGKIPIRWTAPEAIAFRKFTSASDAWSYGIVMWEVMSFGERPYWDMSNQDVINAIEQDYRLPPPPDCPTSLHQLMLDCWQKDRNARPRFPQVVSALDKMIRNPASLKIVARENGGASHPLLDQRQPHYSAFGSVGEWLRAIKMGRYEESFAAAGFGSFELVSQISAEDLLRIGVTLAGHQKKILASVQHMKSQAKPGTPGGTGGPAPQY
Phagocytosis inh: inhibitors of macrophage phagocytosis | J774A.1 macrophage IgG-bead phagocytosis, imaging | 0.07% of 110,000 active | inhibition, % at 5 µM | AID 1029;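 active means inhibition above the mean of the plate negative controls plus 5 SD, cut at about 13% in these data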;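 further: phagocytic index as fraction of beads internalized from green versus red external bead signal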
Smad3 inh: Smad3 (human) transcription factor binding inhibition; 0.29% of 88,000 active; inhibition, % at 25 µM; AID 630; TR-FRET Smad3/Dy647-FoxH1 peptide binding, europium anti-His; P84022;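 active means compounds that reduce the energy-transfer binding signal between the protein and its labelled peptide by more than half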
CD11b adhes enh: increases human CD11b/CD18 adhesion to fibrinogen | activation, % at 10 µM | 0.07% of 93,000 active | K562 CD11b/CD18 adhesion to fibrinogen, ATPlite luminescence | AID 1499;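 active means 10 µM primary screen giving 50% or more activity, confirmed by 40% or more on retest at that dose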
A number is an active result; - = inactive; . = no result given; [ ] = remark or other dose.

SMILES	HIV Rev-RRE inh	CD11b adhes inh	EphB4 ephrin blk	Phagocytosis inh	Smad3 inh	CD11b adhes enh
c1ccc(CN2COc3c(ccc4c5c(ccc34)CN(Cc3ccccc3)CO5)C2)cc1	.	.	.	.	-	.
COc1ccc(CNCC(O)(c2ccc(Cl)cc2)c2ccc(Cl)cc2)cc1	-	-	-	-	.	-
c1ccc2c(c1)nnn2CN1CCOCC1	.	.	.	.	-	.
COc1ccc(C(=O)N/N=C2/SCC(=O)N2Cc2ccc3c(c2)OCO3)cc1OC	-	.	16	.	.	.
COc1ccc2c(C)cc(N3CCOCC3)nc2c1	-	-	-	-	-	-
O[C@@H](COc1cccc2ccccc12)CN1CCOCC1	.	.	.	.	-	.
Cc1ccc(NC(=O)CCNC(=O)c2ccco2)cc1	.	.	.	-	.	.
CCOc1ccccc1/C=C(/NC(=O)c1ccccc1)C(=O)NC(C)c1ccccc1 (centres undefined)	.	.	.	-	.	.
Cc1ccnc(SCCn2c(Br)nc3c2c(=O)n(C)c(=O)n3C)n1	.	.	.	.	-	.
Cc1ccc(S(=O)(=O)N(C(=O)c2ccncc2)c2ccc(OC(=O)c3ccncc3)c3ccccc23)cc1	.	.	.	-	.	.
c1coc(CNc2nc3nonc3nc2NCc2ccco2)c1	-	62	-	-	-	-
CCn1c(O)c(/C=N/N=C/c2ccccc2)c2ccc(C3=NNC(=O)CC3)cc21	57	-	-	-	-	-
O=C(COc1ccccc1N1C(=O)c2ccccc2C1=O)c1ccc(Cl)cc1	-	-	-	6.1[artifact]	.	-
O=C(O)C[C@H](Cc1ccc2c(c1)OCO2)C(=O)O	.	.	.	.	-	.
O=C(NCC1c2ccccc2CCN1C(=O)CN1CCOCC1)C1CCCCC1 (centres undefined)	-	-	-	-	63[fluorescence artefact?]	-
COc1cc2cc(CN(Cc3nnnn3Cc3ccccc3)CC3CCCO3)c(=O)[nH]c2cc1OC (centres undefined)	-	-	-	-	-	-
CCCCCCc1cc2cc(C(=O)Nc3cccc(OC)c3)c(=O)oc2cc1O	.	.	.	-	.	.
N#CC(c1nc2ccccc2nc1N1CCCC1)S(=O)(=O)c1cccs1 (centres undefined)	42	-	-	-	-	-
CN(C)c1nc(-c2ccccc2)cc(C(F)(F)F)c1C#N	-	-	-	-	.	-
COc1ccccc1N1CCN(C(=O)c2cc3c(s2)CCC3)CC1	-	-	-	.	-	70
C[N+](C)(C)CC(=O)N/N=C/c1c(O)ccc2ccccc12	.	.	.	.	-	.
O=C(NCC(c1cccs1)N1CCOCC1)c1cc([N+](=O)[O-])cc([N+](=O)[O-])c1 (centres undefined)	.	-	.	-	.	-
Cc1oc(-c2ccccc2F)nc1CS(=O)(=O)CC(=O)NCc1ccco1	-	-	-	-	78	-
CC(C)OCCCNC(=O)c1c(N)n(/N=C/c2cccs2)c2nc3ccccc3nc12	-	-	-	-	.	149
Nc1c(S(=O)(=O)c2ccccc2)c2nc3ccccc3nc2n1Cc1ccco1	43	.	-	.	-	.
SMILES	HIV Rev-RRE inh	CD11b adhes inh	EphB4 ephrin blk	Phagocytosis inh	Smad3 inh	CD11b adhes enh
Cc1cc(C(F)(F)F)c(C#N)c(=O)[nH]1	-	.	-	.	-	.
Cc1cc(C2=NNC(=NC3CC3)SC2)c(C)n1Cc1ccco1	.	75	.	-	.	-
Nc1c(C(=O)Nc2ccc(Br)cc2)sc2nc(-c3ccco3)ccc12	46	-	-	-	.	-
Cc1cccc(-c2c3c(=O)n(C)c(=O)n(C)c3c3nnc4ccccc4n23)c1	49	.	-	.	.	.
COCC(=O)Nc1nc2n(n1)C(c1ccccc1Cl)CC(c1ccc(OC)cc1)N2 (centres undefined)	-	-	-	-	-	-
CCOc1ccc(OCc2cccc(C(=O)O)c2)cc1	.	59	.	-	.	-
C[N+]1(C)CCc2cc(O)c(O)cc2[C@H]1Cc1ccc(O)c(O)c1	.	.	.	.	-	.
Cc1cccc(N2CCN(C(=O)C3CCCN(S(=O)(=O)c4cccc5cccnc45)C3)CC2)c1C (centres undefined)	.	.	.	.	-	.
COc1ccc(CNCC(O)(c2ccc(Cl)cc2)c2ccc(Cl)cc2)cc1OC	63	-	-	-	.	-
N#C/C(=C\c1ccc(N2CCOCC2)o1)c1ccccc1	78	-	-	-	.	-
C[C@@H](SCc1ccccc1)C(=O)O	.	.	.	.	-	.
COC(=O)c1cc(NC(=O)c2cccc(C(F)(F)F)c2)c(=O)oc1C/C=N/OCc1cccc(Cl)c1Cl	39	-	-	-	-	-
Cc1ccc(S(=O)(=O)N(C(=O)c2ccncc2)c2ccc(OC(=O)c3ccncc3)c3ccccc23)c(C)c1	-	72	-	-	.	-
O=C(O)/C(=C\c1ccncc1)c1cccc2ccccc12	.	.	.	.	-	.

From PubChem BioAssay
